Source: PubChem
Hits are enriched below; roughly 1.7% of the tested compounds scored in any of these assays.
Runt-CBFb FRET: Runt domain-CBFb interaction inhibition; Q01196+Q13951; Cerulean-Runt/Venus-CBFb FRET ratio 530/480, 1 h; inhibition, % at 20 µM; 0.46% of 220,000 active;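 active = inhibition over about 50% at 20 µM in the single-dose screen, limit read from the data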
Target sequence (Q01196 whole entry, looked up, the tested form may be a part): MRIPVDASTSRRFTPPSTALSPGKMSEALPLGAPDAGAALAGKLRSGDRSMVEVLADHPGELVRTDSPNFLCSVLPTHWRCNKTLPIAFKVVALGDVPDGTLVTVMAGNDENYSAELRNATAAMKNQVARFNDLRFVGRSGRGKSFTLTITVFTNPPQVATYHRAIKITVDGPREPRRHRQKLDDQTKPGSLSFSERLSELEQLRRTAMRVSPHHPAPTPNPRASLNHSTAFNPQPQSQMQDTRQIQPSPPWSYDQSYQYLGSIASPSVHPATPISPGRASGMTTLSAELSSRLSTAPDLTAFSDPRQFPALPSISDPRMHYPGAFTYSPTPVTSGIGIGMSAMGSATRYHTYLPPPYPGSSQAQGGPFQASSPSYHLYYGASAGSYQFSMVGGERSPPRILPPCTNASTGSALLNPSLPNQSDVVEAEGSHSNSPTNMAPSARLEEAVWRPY
Target sequence (Q13951 whole entry, looked up, the tested form may be a part): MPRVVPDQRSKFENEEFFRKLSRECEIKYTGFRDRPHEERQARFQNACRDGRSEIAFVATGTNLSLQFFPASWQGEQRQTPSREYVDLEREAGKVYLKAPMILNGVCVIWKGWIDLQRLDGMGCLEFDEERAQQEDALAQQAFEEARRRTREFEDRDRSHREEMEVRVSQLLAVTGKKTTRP
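Measured by: fluorescence energy transfer, 422 nm excitation, 530/480 nm emission; test system: Cerulean-tagged RUNX1 Runt domain (FRET donor) fusion protein; buffer or medium: Tris pH 7.5 buffer with BSA; compound: one dose, 20 µM compound, 1% DMSO; times: two 1 h room-temperature incubations shielded from light; benchmarks: unlabeled CBFb 5 µM, positive control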
RanGTP-Impb inh: disruptors of Ran-importin-beta complex formation – biochemical, FRET, CFP-Ran, YFP-importin-beta, homogeneous, primary screen. 1.1% of 300,000 active. AID 2216. cell-free CFP-Ran/YFP-importin-beta FRET ratio. inhibition, % (test concentration not listed);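 active = more than half of the replicate wells show a fall in the fluorescence ratio signal beyond about 16%, limit read from the data, passing the limit was not always enough; inconclusive = exactly half of the replicate wells pass the set limit; inactive = fewer than half of replicates pass the limit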
Runt-SMMHC FRET: blocks binding of human RUNX1 Runt domain to CBFb-SMMHC; Q01196+Q13951; Cerulean-Runt/Venus-CBFb-SMMHC FRET ratio 530/480, 1 h; inhibition, % at 20 µM; 0.74% of 220,000 active;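 active = mean inhibition across duplicate retests at 20 µM reaching about 50%, limit read from the data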;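 also: inhibitors lower the FRET ratio by blocking Runt binding to CBFb-SMMHC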
Hck Nef HTS: human Hck-Nef kinase inhibition. Recombinant Hck-YEEI plus Nef, Z-Lyte FRET kinase assay. inhibition, % at 20 µM. 0.68% of 220,000 active;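 active = Hck-Nef kinase inhibition above about 50%, limit read from the data; inactive = inhibition below that limit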
Each line names hits and unclear results; the compound was inactive in the other large screens.

CC(CC(=O)NCc1ccco1)S(=O)(=O)c1ccc2c(c1)CCN2C(=O)C1CC1 (centres undefined)	none (no result: Runt-CBFb FRET, Runt-SMMHC FRET, Hck Nef HTS)
COc1ccc(CCC(=O)NNC(=S)NCc2ccc(F)cc2)cc1	RanGTP-Impb inh 23.3
Cc1ccnc(NC(=O)c2ccc(Cl)c(NC(=O)C(C)Oc3ccccc3)c2)c1 (centres undefined)	none
COC(=O)c1cccc(NC(=O)CCNC(=O)c2ccc([N+](=O)[O-])cc2)c1	none
Cc1oc(C)c2c(=O)ccc3c(c12)OC(N)=C(C#N)C3c1ccc(F)cc1 (centres undefined)	none
N#CC(c1nc2ccccc2nc1OCCO)S(=O)(=O)c1ccccc1 (centres undefined)	RanGTP-Impb inh 23
CC1CCCC(C)N1C(=O)Cn1cnc2cc([N+](=O)[O-])ccc2c1=O (centres undefined)	RanGTP-Impb inh inconclusive
N#C/C(=C\c1c(Oc2ccc(Cl)cc2)nc2ccccn2c1=O)C(=O)NC1CCS(=O)(=O)C1 (centres undefined)	RanGTP-Impb inh 51 (no result: Runt-CBFb FRET, Runt-SMMHC FRET, Hck Nef HTS)
CCOC(=O)c1cc2c(=O)n3ccccc3nc2n(C(C)C)c1=NC(=O)c1ccco1	Runt-SMMHC FRET 86, Hck Nef HTS 106
COc1ccc(C2=CC(c3c(C)nn(-c4ccccc4)c3Cl)n3nnnc3N2)cc1OC (centres undefined)	Runt-SMMHC FRET 86 (no result: RanGTP-Impb inh)
CCOC(=O)Cc1csc(/N=C/c2c(O)n(-c3ccc(C)c(C)c3)c(=O)c3ccccc23)n1	Runt-SMMHC FRET 62
O=C(NNC(=O)C12CC3CC(CC(C3)C1)C2)c1csc(N2CCOCC2)n1	none (no result: Runt-CBFb FRET, Runt-SMMHC FRET, Hck Nef HTS)
C=CCNC(=O)c1cc(Cl)ccc1[N+](=O)[O-]	none
CCc1ccc[n+](-c2nc3ccccc3nc2C(=C=[N-])C#N)c1	RanGTP-Impb inh 31
C=CCn1cc(/C=N/NC(=O)COc2cccc3cccnc23)c2ccccc21	Hck Nef HTS 71
COc1ccccc1NC(=O)NC1(C(=O)N2CCCCC2)CCCCC1	none (no result: Runt-CBFb FRET, Runt-SMMHC FRET, Hck Nef HTS)
CCCn1nc(NC(=O)c2cccs2)c2cc3ccc(C)cc3nc21	RanGTP-Impb inh 54, Runt-SMMHC FRET 51
Cc1nc2c(sc3nc(N4CCOCC4)c4c(c32)CC(C)(C)OC4)c(-c2ccc(Cl)cc2)c1C(=O)O	RanGTP-Impb inh inconclusive
CC1=C(C(=O)Nc2ccccc2)C(c2ccc3c(c2)OCO3)C2=C(CCCC2=O)N1 (centres undefined)	none
Cc1ccnc(NC(=O)c2ccc(Cl)c(NC(=O)CCc3ccccc3)c2)c1	RanGTP-Impb inh 24
CC(C)n1cc(/C=N/NC(=O)COc2cccc3cccnc23)c2ccccc21	Hck Nef HTS 74
CCCCCCNC(=O)C(C#N)c1nc2ccccc2nc1N1CCCC1 (centres undefined)	RanGTP-Impb inh 24.5
CCCCS/C(N)=N/N=C/c1cc(C)ccc1O	none
CCN1CCN(c2nc3ccccc3nc2C(C#N)C(=O)OCc2ccccc2)CC1 (centres undefined)	RanGTP-Impb inh 20
COC(=O)c1ccc(C2C(C#N)=C(C)NC3=C2C(=O)CC(C)(C)C3)cc1 (centres undefined)	Runt-SMMHC FRET 81
COc1ccc(C2=NO[C@@H]3[C@@H]4C[C@@H]([C@H]5C(=O)N(C)C(=O)[C@@H]45)[C@H]23)c(OC)c1	none
O=c1cc(C(F)(F)F)[nH]c2ccc(C(F)(F)F)cc12	none
Cc1ccccc1NC(=O)c1ccccn1	none
Cc1ccc(-c2cc(-c3ccccc3)c3c(N)c(S(C)(=O)=O)sc3n2)cc1	Runt-SMMHC FRET 89
CCCCn1c(N)c(N2CCOCC2)c(=O)n(CC(=O)NC(C)c2ccccc2)c1=O (centres undefined)	RanGTP-Impb inh 27
O=C(Nc1nccs1)c1cccnc1Cl	none (no result: Runt-CBFb FRET, Runt-SMMHC FRET, Hck Nef HTS)
Oc1ccc(-c2nc3c4c(ncn3n2)-c2ccccc2CC42CCCC2)cc1	none
CC(C)CC(C)N1CCC(n2nccc2NC(=O)CCc2ccccc2)CC1 (centres undefined)	none (no result: Runt-CBFb FRET, Runt-SMMHC FRET, Hck Nef HTS)
COc1ccc(OC)c(NC(=O)c2cc3oc4ccccc4c3cc2O)c1	Runt-SMMHC FRET 96
CCCCN(C)CCN1C(=O)C2C(C(=O)Nc3ccc(C)cc3)C3C=CC2(O3)C1C(=O)NC1CCCCC1 (centres undefined)	none (no result: Runt-CBFb FRET, Runt-SMMHC FRET, Hck Nef HTS)
COCCCNC(=O)C(C#N)c1nc2ccccc2nc1N1CCCC1 (centres undefined)	RanGTP-Impb inh 54.3 (no result: Runt-CBFb FRET, Runt-SMMHC FRET)
CCN(CC)c1ccc(C2C(C(=O)Nc3ccccn3)=C(C)NC3=C2C(=O)CC(C)(C)C3)cc1 (centres undefined)	none
CCOC(=O)c1[nH]c2c(c1-c1ccccc1)C(=O)CC(c1ccc(OC)c(OC)c1)C2 (centres undefined)	Runt-CBFb FRET 101.6
